{"source": "ChEMBL document CHEMBL1129929", "about": "“Analogues of methotrexate in rheumatoid arthritis. 1. Effects of 10-deazaaminopterin analogues on type II collagen-induced arthritis in mice” (J Med Chem, 1997)", "key": {"[1]": {"test_system": "Mus musculus", "test": "Incidence of disease(mouse type II collagen arthritis) was scored as the percentage of animals within each experimental group that exhibited joint or limb inflammation on day 37 at intraperitoneal of dose 4 mg/kg", "type": "functional", "how_it_was_run": "(§1)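 DBA/1 mice were immunized with bovine type II collagen (modified Courtenay method), with a collagen booster on day 21. Compounds were given ip starting 2 days before the first collagen challenge and every 2 days thereafter. Incidence was the percentage of animals per group with joint or limb inflammation, scored on days 23, 30, 37 and 44.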"}, "[2]": {"test": "Concentration required to inhibit the growth of chang liver cells", "type": "functional", "details": "Homo sapiens"}, "[3]": {"test_system": "Mus musculus", "test": "Incidence of disease(mouse type II collagen arthritis) was scored as the percentage of animals within each experimental group that exhibited joint or limb inflammation on day 44 at intraperitoneal of dose 8 mg/kg", "type": "functional", "how_it_was_run": "as §1"}, "[4]": {"test_system": "Mus musculus", "test": "Tested for antiinflammatory activity on mouse type II collagen arthritis as Paw swelling* of all animals in each group on day 37 at intraperitoneal dose of 8 mg/kg", "type": "functional", "how_it_was_run": "(§2)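 DBA/1 mice immunized with bovine type II collagen (Courtenay method, modified), antigen booster at day 21. Compounds given ip from 2 days before the first collagen challenge, then every 2 days. Hind paw dimensions (mm) measured for both limbs of all animals, expressed as mean ± SD. Eight mice per dose; untreated controls pooled from four experiments (48 animals).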"}, "[5]": {"test_system": "Mus musculus", "test": "Tested for antiinflammatory activity on mouse type II collagen arthritis as Paw swelling* of all animals in each group on day 44 at intraperitoneal dose of 4 mg/kg", "type": "functional", "how_it_was_run": "as §2"}, "[6]": {"test_system": "Mus musculus", "test": "Tested for antiinflammatory activity on mouse type II collagen arthritis as Paw swelling* of all animals in each group on day 30 at intraperitoneal dose of 2 mg/kg", "type": "functional", "how_it_was_run": "as §2"}, "[7]": {"test_system": "Mus musculus", "test": "Tested for antiinflammatory activity on mouse type II collagen arthritis as Paw swelling* of all animals in each group on day 44 at intraperitoneal dose of 2 mg/kg", "type": "functional", "how_it_was_run": "as §2"}, "[8]": {"test_system": "Mus musculus", "test": "Incidence of disease(mouse type II collagen arthritis) was scored as the percentage of animals within each experimental group that exhibited joint or limb inflammation on day 30 at intraperitoneal of dose 2 mg/kg", "type": "functional", "how_it_was_run": "as §1"}, "[9]": {"test_system": "Mus musculus", "test": "Tested for antiinflammatory activity on mouse type II collagen arthritis as Paw swelling* of all animals in each group on day 30 at intraperitoneal dose of 8 mg/kg", "type": "functional", "how_it_was_run": "as §2"}, "[10]": {"test_system": "Mus musculus", "test": "Incidence of disease(mouse type II collagen arthritis) was scored as the percentage of animals within each experimental group that exhibited joint or limb inflammation on day 23 at intraperitoneal dose of 4 mg/kg", "type": "functional", "how_it_was_run": "as §1"}, "[11]": {"test_system": "Mus musculus", "test": "Incidence of disease(mouse type II collagen arthritis) was scored as the percentage of animals within each experimental group that exhibited joint or limb inflammation on day 44 at intraperitoneal of dose 2 mg/kg", "type": "functional", "how_it_was_run": "as §1"}, "[12]": {"test_system": "L1210", "test": "Concentration required to inhibit the growth of L1210 cells", "type": "functional, cell-based", "details": "Mus musculus"}, "[13]": {"test_system": "Mus musculus", "test": "Tested for antiinflammatory activity on mouse type II collagen arthritis as Paw swelling* of all animals in each group on day 23 at intraperitoneal dose of 4 mg/kg", "type": "functional", "how_it_was_run": "as §2"}, "[14]": {"test_system": "Mus musculus", "test": "Tested for antiinflammatory activity on mouse type II collagen arthritis as Paw swelling* of all animals in each group on day 30 at intraperitoneal dose of 4 mg/kg", "type": "functional", "how_it_was_run": "as §2"}, "[15]": {"test_system": "Mus musculus", "test": "Tested for antiinflammatory activity on mouse type II collagen arthritis as Paw swelling* of all animals in each group on day 37 at intraperitoneal dose of 2 mg/kg", "type": "functional", "how_it_was_run": "as §2"}, "[16]": {"test_system": "Mus musculus", "test": "Incidence of disease(mouse type II collagen arthritis) was scored as the percentage of animals within each experimental group that exhibited joint or limb inflammation on day 37 at intraperitoneal of dose 8 mg/kg", "type": "functional", "how_it_was_run": "as §1"}, "[17]": {"test_system": "Mus musculus", "test": "Incidence of disease(mouse type II collagen arthritis) was scored as the percentage of animals within each experimental group that exhibited joint or limb inflammation on day 23 at intraperitoneal dose of 8 mg/kg", "type": "functional", "how_it_was_run": "as §1"}, "[18]": {"test_system": "Mus musculus", "test": "Tested for antiinflammatory activity on mouse type II collagen arthritis as Paw swelling* of all animals in each group on day 23 at intraperitoneal dose of 2 mg/kg", "type": "functional", "how_it_was_run": "as §2"}, "[19]": {"test_system": "Mus musculus", "test": "Incidence of disease(mouse type II collagen arthritis) was scored as the percentage of animals within each experimental group that exhibited joint or limb inflammation on day 44 at intraperitoneal of dose 4 mg/kg", "type": "functional", "how_it_was_run": "as §1"}, "[20]": {"test_system": "Mus musculus", "test": "Incidence of disease(mouse type II collagen arthritis) was scored as the percentage of animals within each experimental group that exhibited joint or limb inflammation on day 23 at intraperitoneal dose of 2 mg/kg", "type": "functional", "how_it_was_run": "as §1"}, "[21]": {"test_system": "Mus musculus", "test": "Tested for antiinflammatory activity on mouse type II collagen arthritis as Paw swelling* of all animals in each group on day 44 at intraperitoneal dose of 8 mg/kg", "type": "functional", "how_it_was_run": "as §2"}, "[22]": {"test_system": "Mus musculus", "test": "Incidence of disease(mouse type II collagen arthritis) was scored as the percentage of animals within each experimental group that exhibited joint or limb inflammation on day 30 at intraperitoneal of dose 8 mg/kg", "type": "functional", "how_it_was_run": "as §1"}, "[23]": {"test_system": "Mus musculus", "test": "Incidence of disease(mouse type II collagen arthritis) was scored as the percentage of animals within each experimental group that exhibited joint or limb inflammation on day 30 at intraperitoneal of dose 4 mg/kg", "type": "functional", "how_it_was_run": "as §1"}, "[24]": {"test_system": "Mus musculus", "test": "Tested for antiinflammatory activity on mouse type II collagen arthritis as Paw swelling* of all animals in each group on day 37 at intraperitoneal dose of 4 mg/kg", "type": "functional", "how_it_was_run": "as §2"}, "[25]": {"test_system": "Mus musculus", "test": "Tested for antiinflammatory activity on mouse type II collagen arthritis as Paw swelling* of all animals in each group on day 23 at intraperitoneal dose of 8 mg/kg", "type": "functional", "how_it_was_run": "as §2"}, "[26]": {"test_system": "Mus musculus", "test": "Incidence of disease(mouse type II collagen arthritis) was scored as the percentage of animals within each experimental group that exhibited joint or limb inflammation on day 37 at intraperitoneal of dose 2 mg/kg", "type": "functional", "how_it_was_run": "as §1"}}, "data": [{"smiles": "Nc1nc(N)c2nc(CCc3ccc(C(=O)NC(CCC(=O)O)C(=O)O)cn3)cnc2n1", "note": "(stereo unspecified)", "values": [{"measurement": "Animals", "setting": "[1]", "result": 71, "unit": "%"}, {"measurement": "IC50", "setting": "[2]", "result": 36, "unit": "nM"}, {"measurement": "Animals", "setting": "[3]", "result": 50, "unit": "%"}, {"measurement": "Paw swelling", "setting": "[4]", "result": 2.2, "unit": "mm"}, {"measurement": "Paw swelling", "setting": "[5]", "result": 2.68, "unit": "mm"}, {"measurement": "Paw swelling", "setting": "[6]", "result": 2.35, "unit": "mm"}, {"measurement": "Paw swelling", "setting": "[7]", "result": 2.88, "unit": "mm"}, {"measurement": "Animals", "setting": "[8]", "result": 50, "unit": "%"}, {"measurement": "Paw swelling", "setting": "[9]", "result": 2.22, "unit": "mm"}, {"measurement": "Animals", "setting": "[10]", "result": 0, "unit": "%"}, {"measurement": "Animals", "setting": "[11]", "result": 88, "unit": "%"}, {"measurement": "IC50", "setting": "[12]", "result": 88, "unit": "nM"}, {"measurement": "Paw swelling", "setting": "[13]", "result": 2.08, "unit": "mm"}, {"measurement": "Paw swelling", "setting": "[14]", "result": 2.24, "unit": "mm"}, {"measurement": "Paw swelling", "setting": "[15]", "result": 2.67, "unit": "mm"}, {"measurement": "Animals", "setting": "[16]", "result": 25, "unit": "%"}, {"measurement": "Animals", "setting": "[17]", "result": 0, "unit": "%"}, {"measurement": "Paw swelling", "setting": "[18]", "result": 2.13, "unit": "mm"}, {"measurement": "Animals", "setting": "[19]", "result": 100, "unit": "%"}, {"measurement": "Animals", "setting": "[20]", "result": 0, "unit": "%"}, {"measurement": "Paw swelling", "setting": "[21]", "result": 2.33, "unit": "mm"}, {"measurement": "Animals", "setting": "[22]", "result": 38, "unit": "%"}, {"measurement": "Animals", "setting": "[23]", "result": 57, "unit": "%"}, {"measurement": "Paw swelling", "setting": "[24]", "result": 2.57, "unit": "mm"}, {"measurement": "Paw swelling", "setting": "[25]", "result": 2.08, "unit": "mm"}, {"measurement": "Animals", "setting": "[26]", "result": 63, "unit": "%"}]}]}
